Measurements reported in ChEMBL document CHEMBL4265954, “Discovery of potent liver-selective stearoyl-CoA desaturase-1 (SCD1) inhibitors, thiazole-4-acetic acid derivatives, for the treatment of diabetes, hepatic steatosis, and obesity” (Eur J Med Chem, 2018).

Assays:
Mus musculus [1] = test: Ex vivo inhibition of SCD1 in C57BL/6J mouse liver assessed as residual activity at 1 mg/kg, po treated for 6 hrs followed by incubation with [14C]stearoyl-CoA substrate for 10 mins by TLC assay relative to control; type: functional
In short: (§1)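 Male 6-week-old C57BL/6J mice dosed orally as a suspension in 0.5% methylcellulose. Liver or eyelid was taken 6 or 24 h later and homogenized in 100 mM Tris-HCl pH 7.4 with 0.25 M sucrose. S9 was obtained at 10,000 × g, 4 °C. S9 was incubated with [14C]stearoyl-CoA, NADH, MgCl2 and cytochrome b5 at room temperature, 10 min for liver and 30 min for eyelid. Lipids were saponified and run on AgNO3 TLC to quantify stearate and oleate. Result is % of vehicle control.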

Mus musculus [2] = test: Ex vivo inhibition of SCD1 in C57BL/6J mouse eyelid assessed as residual activity at 1 mg/kg, po treated for 6 hrs followed by incubation with [14C]stearoyl-CoA substrate for 30 mins by TLC assay relative to control; type: organism-based; in short: as §1
Cytochrome P450 1A2 = molecular target: T1, Cytochrome P450 1A2 (Homo sapiens, UniProt P05177); test: Inhibition of CYP1A2 (unknown origin); type: ADME
T1 sequence (P05177 whole entry): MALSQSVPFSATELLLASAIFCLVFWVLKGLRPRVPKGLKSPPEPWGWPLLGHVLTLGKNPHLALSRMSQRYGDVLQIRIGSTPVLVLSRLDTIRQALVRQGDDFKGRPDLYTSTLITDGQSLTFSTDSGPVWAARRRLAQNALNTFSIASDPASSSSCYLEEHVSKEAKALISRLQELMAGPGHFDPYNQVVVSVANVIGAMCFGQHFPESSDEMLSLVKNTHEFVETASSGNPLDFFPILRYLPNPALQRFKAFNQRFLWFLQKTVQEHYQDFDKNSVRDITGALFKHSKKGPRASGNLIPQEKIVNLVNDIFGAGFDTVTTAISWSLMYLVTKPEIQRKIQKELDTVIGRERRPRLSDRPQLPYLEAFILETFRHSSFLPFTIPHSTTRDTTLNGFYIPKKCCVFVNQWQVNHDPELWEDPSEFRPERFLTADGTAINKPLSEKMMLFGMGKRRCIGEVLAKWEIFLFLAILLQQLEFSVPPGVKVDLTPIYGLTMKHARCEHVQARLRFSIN

Cytochrome P450 2A6 = molecular target: T2, Cytochrome P450 2A6 (Homo sapiens, UniProt P11509); test: Inhibition of CYP2A6 (unknown origin); type: ADME
T2 sequence (P11509 whole entry): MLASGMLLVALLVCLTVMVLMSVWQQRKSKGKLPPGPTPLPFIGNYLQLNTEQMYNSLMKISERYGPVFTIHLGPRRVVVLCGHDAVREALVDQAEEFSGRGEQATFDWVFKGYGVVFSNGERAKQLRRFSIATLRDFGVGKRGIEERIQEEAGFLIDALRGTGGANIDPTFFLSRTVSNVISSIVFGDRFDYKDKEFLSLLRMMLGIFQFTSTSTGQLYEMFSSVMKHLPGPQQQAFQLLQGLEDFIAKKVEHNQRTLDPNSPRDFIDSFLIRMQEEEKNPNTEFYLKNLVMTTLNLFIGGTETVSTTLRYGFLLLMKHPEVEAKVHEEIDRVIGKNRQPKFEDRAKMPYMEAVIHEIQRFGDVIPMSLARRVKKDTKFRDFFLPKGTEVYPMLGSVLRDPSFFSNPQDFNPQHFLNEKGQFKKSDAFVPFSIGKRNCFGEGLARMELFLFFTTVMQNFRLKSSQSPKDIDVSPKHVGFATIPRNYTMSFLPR

Cytochrome P450 2C19 = Cytochrome P450 2C19 (Homo sapiens, UniProt P33261); test: Inhibition of CYP2C19 (unknown origin); type: ADME
[3] = Tmax in Sprague-Dawley rat at 10 mg/kg, po; type: ADME, organism-based; conditions: in vivo
In short: (§2)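 Two male Sprague-Dawley rats per route, 10 mg/kg po and 1 mg/kg iv. Cmax, tmax, terminal-phase half-life and AUC0-inf were taken from plasma concentration–time curves. Bioavailability was derived from the po and iv data.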

[4] = Apparent terminal half life in Sprague-Dawley rat at 10 mg/kg, po; type: ADME, organism-based; conditions: in vivo, read-out: betat1/2(app) (converted); in short: as §2
[5] = AUC (0 to infinity) in Sprague-Dawley rat at 10 mg/kg, po; type: ADME, organism-based; design: dose 10 mg/kg, route oral, time infinity; conditions: in vivo
[6] = Total clearance in Sprague-Dawley rat at 1 mg/kg, iv; type: ADME, organism-based; conditions: in vivo
In short: (§3)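 Single intravenous dose of 1 mg/kg, with a parallel oral arm at 10 mg/kg, given to two male animals per species: C57BL/6J mice and Sprague Dawley rats. Total body clearance was derived from the plasma concentration–time profile of the compound.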

[7] = Cmax in C57BL/6J mouse at 10 mg/kg, po; type: ADME, organism-based; design: dose 10 mg/kg, route oral; conditions: in vivo
In short: (§4)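 Two male C57BL/6J mice per route, 10 mg/kg po and 1 mg/kg iv. Plasma concentration–time profiles gave Cmax, tmax, terminal half-life and AUC0-inf. Bioavailability was derived from the po and iv data.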

[8] = Apparent terminal half life in C57BL/6J mouse at 10 mg/kg, po; type: ADME, organism-based; conditions: in vivo, read-out: betat1/2(app) (converted); in short: as §4
[9] = AUC (0 to infinity) in C57BL/6J mouse at 10 mg/kg, po; type: ADME, organism-based; design: dose 10 mg/kg, time infinity, route oral; conditions: in vivo
[10] = Oral bioavailability in C57BL/6J mouse at 10 mg/kg; type: ADME, organism-based; conditions: in vivo; in short: as §4
[11] = Total clearance in C57BL/6J mouse at 1 mg/kg, iv; type: ADME, organism-based; conditions: in vivo; in short: as §3
[12] = Metabolic stability in rat liver S9 fraction after 1 hr; type: ADME, subcellular; conditions: read-out: Stability
Mus musculus [13] = test: Antidiabetic activity in high fat diet fed C57BL/6J mouse assessed as reduction in plasma glucose AUC (0 to 120 mins) administered orally as diet mixture for 43 days and measured on day 22 of administration after overnight fasting by OGTT method; type: functional, organism-based
In short: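 Male? not stated. C57BL/6J mice fed high fat diet for one month, then given compound as HFD admixture (0.0040% or 0.0133%) for ~3 or 10 mg/kg/day over 43 days (10–16 weeks of age); controls on normal chow or HFD. Day 22: overnight fast, glucose load 1 g/kg; plasma glucose at 0, 0.5, 1, 2 h, AUC calculated; n=5–8, mean ± SD, Dunnett's test.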

[14] = Plasma concentration in high sucrose diet Sprague-Dawley rat at 10 mg/kg, po treated after 6 hrs; type: ADME, organism-based
In short: (§5)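 Sprague-Dawley rats on a high sucrose diet, given a single oral 10 mg/kg dose. Plasma, liver and eyelid drug concentrations were measured 6 h later, n=3. Liver/eyelid ratio was taken from the tissue concentrations.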

[15] = Drug uptake in high sucrose diet Sprague-Dawley rat liver at 10 mg/kg, po treated after 6 hrs; type: ADME, organism-based; conditions: read-out: Drug uptake; in short: as §5
[16] = Drug uptake in high sucrose diet Sprague-Dawley rat eyelid at 10 mg/kg, po treated after 6 hrs; type: ADME, organism-based; conditions: read-out: Drug uptake; in short: as §5

Chain of Cytochrome P450 2C19 (P33261 whole entry): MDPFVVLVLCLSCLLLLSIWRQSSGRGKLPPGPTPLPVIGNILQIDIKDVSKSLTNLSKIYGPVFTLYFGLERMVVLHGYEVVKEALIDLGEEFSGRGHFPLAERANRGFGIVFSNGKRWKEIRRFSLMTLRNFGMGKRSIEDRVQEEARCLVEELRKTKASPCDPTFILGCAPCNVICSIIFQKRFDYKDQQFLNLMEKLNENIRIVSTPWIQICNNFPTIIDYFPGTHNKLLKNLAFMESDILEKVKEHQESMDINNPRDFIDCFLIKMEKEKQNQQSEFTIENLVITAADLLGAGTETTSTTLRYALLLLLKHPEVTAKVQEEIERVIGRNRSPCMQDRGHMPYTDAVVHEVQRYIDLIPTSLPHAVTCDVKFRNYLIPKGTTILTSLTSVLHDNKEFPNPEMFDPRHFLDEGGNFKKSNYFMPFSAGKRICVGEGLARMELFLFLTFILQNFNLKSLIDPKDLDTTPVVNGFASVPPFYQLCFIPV

Activity (Mus musculus [2]): 97%
IC50 (Cytochrome P450 1A2): > 50 µM
IC50 (Cytochrome P450 2A6): > 50 µM
IC50 (Cytochrome P450 2C19): > 50 µM
Tmax [3]: 0.5 h
half-life [4]: 4.7 h
AUC(0-inf) [5]: 16.5 µM·h
clearance [6]: 0.21 L/h/kg
Cmax [7]: 1.7 µM
half-life [8]: 5.2 h
AUC(0-inf) [9]: 10.2 µM·h
bioavailability [10]: 28%
clearance [11]: 0.61 L/h/kg
remaining at 1 h [12]: 87%
concentration at 6 h [14]: 0.552 µM
concentration at 6 h [15]: 1 µM
concentration at 6 h [16]: 0.16 µM
Structure (SMILES): CCCCc1ccccc1NCc1ccc(C(=O)Nc2nc(CC(=O)O)cs2)s1
Activity (Mus musculus [1]): 13%
Activity (Mus musculus [13]): Dose-dependent effect
